Results reported in ChEMBL document CHEMBL1145774, “Synthesis and biological effects of novel 2-amino-3-naphthoylthiophenes as allosteric enhancers of the A1 adenosine receptor” (J Med Chem, 2003).

Experiments:
[1] = biological target: T1, Adenosine receptor A1 (Homo sapiens) (UniProt P30542); test: Percent change in cAMP content of CHO (Chinese hamster ovary) cells expressing human Adenosine A1 receptor at 1 uM; format: functional, cell-based
T1 sequence (whole entry): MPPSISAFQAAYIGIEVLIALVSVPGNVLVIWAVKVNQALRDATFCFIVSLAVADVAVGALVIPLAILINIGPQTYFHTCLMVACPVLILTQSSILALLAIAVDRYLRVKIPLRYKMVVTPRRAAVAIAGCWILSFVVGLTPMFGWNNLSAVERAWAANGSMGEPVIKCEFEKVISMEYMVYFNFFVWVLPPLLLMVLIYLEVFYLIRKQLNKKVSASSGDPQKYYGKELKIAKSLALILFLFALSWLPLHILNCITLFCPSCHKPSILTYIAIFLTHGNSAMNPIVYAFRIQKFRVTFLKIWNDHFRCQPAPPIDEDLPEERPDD
Outline: (§1)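 CHO cells stably expressing human A1 receptor (~8000 fmol/mg protein) were grown in Ham's F-12 with 10% FBS and G-418 for 48 h to confluence. HCl (50 mM final) stopped the reaction, and cAMP was measured by radioimmunoassay. Values are % change versus no-compound control, mean ± SEM of six experiments.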

[2] = biological target: T1, Adenosine receptor A1 (Homo sapiens); test: Percent change in cAMP content of CHO (Chinese hamster ovary) cells expressing human Adenosine A1 receptor at 0.1 uM; format: functional, cell-based; outline: as §1
[3] = biological target: T1, Adenosine receptor A1 (Homo sapiens); test: Percent change in cAMP content of CHO (Chinese hamster ovary) cells expressing human Adenosine A1 receptor at 10 uM; format: functional, cell-based; outline: as §1
[4] = biological target: T1, Adenosine receptor A1 (Homo sapiens); test: Percent change in cAMP content of CHO (Chinese hamster ovary) cells expressing human Adenosine A1 receptor at 0.01 uM; format: functional, cell-based; outline: as §1
[5] = biological target: T1, Adenosine receptor A1 (Homo sapiens); test: Ability to displace the binding of [3H]DPCPX to the ligand binding site of CHO:hA1 (human Adenosine A1 receptor) at concentration of 10 uM
Outline: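 Membranes came from hypotonic lysis of CHO:hA1 cells, a 100 000g pellet and ADA 2 U/mL treatment for 30 min at 37 °C. Membranes (100 µg protein) were incubated with 1 nM [3H]DPCPX in Tris-HCl pH 7.4 for 150 min at 25 °C, with compound added from DMSO (1% final). Nonspecific binding was taken with 1 µM DPCPX, and bound ligand was separated on GF/B filters.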

[6] = biological target: Adenosine receptor A2a (Homo sapiens) (UniProt P29274); test: Ability to displace the binding of [3H]-ZM 241385, to the ligand binding site of CHO:hA2A (human Adenosine A2A receptor) at concentration of 10 uM
Adenosine receptor A2a (Homo sapiens), sequence (P29274 whole entry): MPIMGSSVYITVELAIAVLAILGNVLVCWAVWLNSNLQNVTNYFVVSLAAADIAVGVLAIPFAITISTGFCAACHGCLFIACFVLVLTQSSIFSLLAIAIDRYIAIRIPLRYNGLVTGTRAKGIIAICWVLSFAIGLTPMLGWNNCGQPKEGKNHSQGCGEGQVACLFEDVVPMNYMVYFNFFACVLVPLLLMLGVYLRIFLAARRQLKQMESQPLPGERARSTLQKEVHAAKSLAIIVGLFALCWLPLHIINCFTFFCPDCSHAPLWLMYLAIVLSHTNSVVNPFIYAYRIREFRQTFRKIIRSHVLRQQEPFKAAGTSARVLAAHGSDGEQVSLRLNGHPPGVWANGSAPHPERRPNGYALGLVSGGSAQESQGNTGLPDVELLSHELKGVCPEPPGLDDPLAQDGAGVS
Outline: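 CHO:hA2A membranes (100 µg protein, ADA-treated) were incubated with 2 nM [3H]ZM 241385 in Tris-HCl with MgCl2, pH 7.4, for 60 min at 4 °C, with compound from DMSO (1% final). Nonspecific binding was taken with 1 µM ZM241385. After filtration, results are % displacement by 10 µM compound, ±STD, n = 3.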

[7] = biological target: T2, Adenosine receptor A3 (Homo sapiens) (UniProt P0DMS8); test: Ability to displace the binding of [3H]-MRE 3008-F20 to the ligand binding site of CHO:hA3 (human Adenosine receptor) at concentration of 10 uM
T2 sequence (whole entry): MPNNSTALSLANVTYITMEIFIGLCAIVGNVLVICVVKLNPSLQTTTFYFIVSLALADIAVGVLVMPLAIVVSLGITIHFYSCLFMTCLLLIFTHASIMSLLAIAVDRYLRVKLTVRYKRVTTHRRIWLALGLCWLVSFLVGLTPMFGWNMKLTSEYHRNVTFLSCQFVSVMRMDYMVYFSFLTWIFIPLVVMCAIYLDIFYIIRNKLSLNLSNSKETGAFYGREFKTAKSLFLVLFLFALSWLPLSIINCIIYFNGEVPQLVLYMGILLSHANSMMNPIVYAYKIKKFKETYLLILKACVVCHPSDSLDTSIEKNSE
Outline: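 Assays used 2 nM [3H]MRE 3008F20 on CHO:hA3 membranes (100 µg protein, ADA-treated) for 150 min at 4 °C, in Tris-HCl with MgCl2 and 1 mM EDTA, pH 7.4, with compound from DMSO (1% final). Bound ligand was separated by filtration. Results are % displacement by 10 µM compound, ±STD, n = 3.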

Change [1] [%]	Change [2] [%]	Change [3] [%]	Change [4] [%]	inhibition [5] [%]	inhibition [6] [%]	inhibition [7] [%]	SMILES
-32	-8	-51	-5	–	–	–	Cc1sc(N)c(C(=O)c2ccc(C)c3ccccc23)c1C
-25	-7	19	-21	–	–	–	Nc1sc2c(c1C(=O)c1cccc3ccccc13)CCN(Cc1ccccc1)C2
8	-7	-1	4	–	–	–	Nc1sc2c(c1C(=O)c1ccc3c(c1)Cc1ccccc1-3)CCN(Cc1ccccc1)C2
-5	3	-38	9	–	–	–	COc1ccc(C(=O)c2c(N)sc(C)c2C)c2ccccc12
-11	1	-13	-0	–	–	–	Cc1cc(C(=O)c2c(N)sc3c2CCCC3)cc2ccc(Cl)cc12
-5	1	-9	-1	–	–	–	Cc1cc(C(=O)c2c(N)sc3c2CCN(Cc2ccccc2)C3)cc2ccc(Cl)cc12
41	-12	56	-8	–	–	–	Nc1sc2c(c1C(=O)c1ccc3ccccc3c1)CCN(Cc1cccnc1)C2
-9	-3	-22	4	–	–	–	Cc1sc(N)c(C(=O)c2cc(C)c3ccccc3c2)c1C
-47	-18	-56	12	–	–	–	Cc1sc(N)c(C(=O)c2ccc(Cl)c3ccccc23)c1C
1	9	-37	17	13.5	-0	19	Nc1sc2ccccc2c1C(=O)c1cccc2ccccc12
-10	-20	-17	-10	–	–	–	Nc1sc2c(c1C(=O)c1ccc3ccccc3c1)CCN(Cc1ccccc1Cl)C2
26	12	26	8	–	–	–	Nc1sc2c(c1C(=O)c1ccc3ccccc3c1)CCN(Cc1ccc([N+](=O)[O-])cc1)C2
7	6	3	7	–	–	–	Nc1sc2c(c1C(=O)c1ccc3c(c1)Cc1ccccc1-3)CCCC2
-13	-7	-34	-0	–	–	–	Cc1ccc(C(=O)c2c(N)sc3c2CCN(Cc2ccccc2)C3)c2ccccc12
7	-12	-3	9	–	–	–	Nc1sc2c(c1C(=O)c1ccc3ccccc3c1)CCN(Cc1cccc(Cl)c1)C2
-7	-1	-21	3	–	–	–	Nc1sc2c(c1C(=O)c1ccc(Cl)c3ccccc13)CCN(Cc1ccccc1)C2
-18	-12	-60	-11	2.5	-0	22	Nc1sc2c(c1C(=O)c1ccc3ccccc3c1)CCN(Cc1ccccc1)C2
-0	2	-16	-0	–	–	–	Cc1cc(C(=O)c2c(N)sc3c2CCN(Cc2ccccc2)C3)cc2ccccc12
-8	-4	-28	-1	-0	-0	-0	Cc1sc(N)c(C(=O)c2ccc3ccccc3c2)c1C
-10	-17	-19	-4	–	–	–	Cc1sc(N)c(C(=O)c2ccc3c(c2)Cc2ccccc2-3)c1C
-21	13	-45	17	–	–	–	Cc1ccc(C(=O)c2c(N)sc3c2CCCC3)c2ccccc12

Change [1] [%]	Change [2] [%]	Change [3] [%]	Change [4] [%]	inhibition [5] [%]	inhibition [6] [%]	inhibition [7] [%]	SMILES
-17	4	-48	9	–	–	–	Cc1ccc(C(=O)c2c(N)sc3c2CCC3)c2ccccc12
-9	10	28	7	–	–	–	Nc1sc2c(c1C(=O)c1ccc3ccccc3c1)CCC(Cc1ccccc1)C2 (configuration not stated)
-10	-3	-31	-3	3	-0	-0	Nc1sc2c(c1C(=O)c1ccc3ccccc3c1)CCN(Cc1ccccc1F)C2
-10	-1	5	-3	–	–	–	COc1ccc(CN2CCc3c(sc(N)c3C(=O)c3ccc4ccccc4c3)C2)c(OC)c1OC
31	5	33	-8	–	–	–	Nc1sc2c(c1C(=O)c1ccc3ccccc3c1)CCC(c1ccccc1)C2 (configuration not stated)
-18	-0	-24	-0	4	-0	-0	Cc1sc(N)c(C(=O)c2cc(C)c3cc(Cl)ccc3c2)c1C
-13	-7	-34	-0	6	-0	-0	Cc1cc(C(=O)c2c(N)sc3c2CCC3)cc2ccccc12
4	16	6	18	–	–	–	COc1ccc(C2SCc3c(sc(N)c3C(=O)c3cccc4ccccc34)S2)cc1 (configuration not stated)
-6	-15	-9	-3	–	–	–	Nc1sc2c(c1C(=O)c1ccc3c(c1)Cc1ccccc1-3)CCC2
3	11	-12	-0	–	–	–	COc1ccc(C(=O)c2c(N)sc3c2CCN(Cc2ccccc2)C3)c2ccccc12
-12	-5	-42	18	–	–	–	Nc1sc2c(c1C(=O)c1ccc(Br)c3ccccc13)CCN(Cc1ccccc1)C2
-14	-7	-21	-8	–	–	–	Nc1sc2c(c1C(=O)c1cccc3ccccc13)CCC(Cc1ccccc1)C2 (configuration not stated)
-3	5	-17	5	–	–	–	COc1ccc(C(=O)c2c(N)sc3c2CCCC3)c2ccccc12
-6	-14	-17	4	–	–	–	Cc1cc(C(=O)c2c(N)sc3c2CCC3)cc2ccc(Cl)cc12
-2	-9	-8	-11	–	–	–	Nc1sc2c(c1C(=O)c1ccc3ccccc3c1)CCN(Cc1ccc(F)cc1)C2
-19	-3	-63	-5	–	–	–	Cc1sc(N)c(C(=O)c2ccc(I)c3ccccc23)c1C
-6	1	-13	-6	–	–	–	Nc1sc2c(c1C(=O)c1ccc(I)c3ccccc13)CCN(Cc1ccccc1)C2
-21	-8	-6	-6	–	–	–	Nc1sc2c(c1C(=O)c1ccc3ccccc3c1)CCN(Cc1ccc(Cl)cc1)C2
-8	-9	-20	-7	–	–	–	Cc1cc(C(=O)c2c(N)sc3c2CCCC3)cc2ccccc12
-2	-1	-60	-8	–	–	–	Cc1sc(N)c(C(=O)c2ccc(Br)c3ccccc23)c1C
